# Only some compounds are listed: those with a hit (about 1.7% of all), similar ones and a draw of the others.
# HNF4A DNA FP: change in binding of human HNF4A to DNA, primary screen, biochemical, fluorescence polarization, FITC-DNA; 360,000 compounds, 0.3% hits; AID 1224865, 2016; Hepatocyte nuclear factor 4-alpha (Homo sapiens), P41235; 1 h; activity change, % at 10 µM; in the data active = activity change above about 30%, passing the limit was not always enough
# CSN deneddyl inh: inhibitors of CSN-mediated cullin deneddylation, primary screen, biochemical, fluorescence polarization, uHTS. 360,000 compounds, 0.38% hits. Purified CSN, SCF-Nedd8-OG deneddylation. inhibition, % at 12.5 µM. COP9 signalosome complex subunit 5 (Homo sapiens), Q92905. AID 651999, 2013;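 active = pattern-corrected inhibition above about 35%, with an unprinted fluorescence ratio check between 0.5 and 1.5, limit read from the data, passing the limit was not always enough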;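 also: 0% = enzyme with substrate and 100% = substrate without enzyme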
#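 Assay system: HEK293T-derived human Csn5 enzyme; quantity: 0.24 nM enzyme; medium: Tris/NaCl/DTT buffer, pH 7.5; also added: substrate SCFSkp2-Nedd8OG, 10 nM; doses: 12.5 µM compound; schedule: 90 min reaction at room temperature; signal: FP; read-out: % inhibition of substrate cleavage by Csn5; benchmarks: substrate-only high control, full reaction low control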
# TPT1 inh: Candida albicans TPT1 enzyme inhibitors, primary screen, biochemical, fluorescence polarization; AID 1962, 2009; 300,000 compounds, 0.81% hits; inhibition, % at 5 µM; recombinant caTPT1, FP RNA substrate dephosphorylation;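 active = inhibition above the mean of all tested compounds plus 3 SD, set per screening campaign, cut at about 24% in these data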;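 also: plate controls were DMSO alone for no effect and ferristatin control at 100 nM for full effect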
# Rev-erbA mod: modulators of Rev-erb alpha DNA binding, primary screen, biochemical, FITC-DNA, fluorescence polarization, uHTS; Nuclear receptor subfamily 1 group D member 1 (Homo sapiens), P20393; 370,000 compounds, 0.79% hits; Rev-erbα–FITC-DNA binding, 90 min; activity, % at 10 µM; AID 1259318, 2017;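 active = activity above about 14%, limit read from the data; passing the limit was not always enough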;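 also: 0% = DMSO wells with 35 nM protein and 100% = DMSO wells with 750 nM protein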
# Target sequence (P20393 whole entry, looked up): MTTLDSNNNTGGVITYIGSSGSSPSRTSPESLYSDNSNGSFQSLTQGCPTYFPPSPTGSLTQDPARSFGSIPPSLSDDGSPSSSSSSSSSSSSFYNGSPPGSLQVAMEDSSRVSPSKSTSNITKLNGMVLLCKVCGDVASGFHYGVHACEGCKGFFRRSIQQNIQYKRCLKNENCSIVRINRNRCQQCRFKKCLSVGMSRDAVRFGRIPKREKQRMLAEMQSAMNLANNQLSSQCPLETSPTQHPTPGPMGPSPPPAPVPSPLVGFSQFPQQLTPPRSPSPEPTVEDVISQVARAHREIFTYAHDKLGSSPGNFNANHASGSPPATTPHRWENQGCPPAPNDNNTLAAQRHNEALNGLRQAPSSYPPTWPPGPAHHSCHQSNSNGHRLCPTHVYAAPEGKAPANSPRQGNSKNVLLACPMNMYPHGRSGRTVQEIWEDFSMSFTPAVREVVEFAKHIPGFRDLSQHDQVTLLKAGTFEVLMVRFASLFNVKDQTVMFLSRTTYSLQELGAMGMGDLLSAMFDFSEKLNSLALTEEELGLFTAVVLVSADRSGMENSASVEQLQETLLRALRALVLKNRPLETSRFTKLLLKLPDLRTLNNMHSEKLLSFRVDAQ
# TPT1 inh confirm: Candida albicans TPT1 inhibitors, confirmation, biochemical, fluorescence polarization, triplicate; recombinant caTPT1, RNase T1 coupled; 2,400 compounds, 74% hits; inhibition, % at 5 µM; AID 2149, 2009; shares compounds with TPT1 inh;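 active = inhibition above the primary screen limit, the mean inhibition of all tested compounds plus 3 SD, cut at about 25% in these data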
# RNase T1 counter: RNase T1 inhibitors, counter-screen for TPT1 inhibitor project, biochemical, fluorescence polarization. shares compounds with TPT1 inh. RNase T1 cleavage, 1536-well. inhibition, % at 5 µM. 2,400 compounds, 83% hits. AID 2153, 2009;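 active = inhibition above the solvent-only control well mean plus 3 SD, limit set per screening run, cut at about 23% in these data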;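 also: plate controls were DMSO wells with enzyme for no effect and wells without RNase T1 for full effect; inhibitors block cleavage so intact labeled substrate keeps polarization high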
# * marks the source's active call; other numbers are inactive results; . = no result shown.
SMILES,HNF4A DNA FP,CSN deneddyl inh,TPT1 inh,Rev-erbA mod,TPT1 inh confirm,RNase T1 counter
CN(C)c1ccc(/C=C(\C#N)C(=O)c2ccccc2)cc1,77.0*,76.9,158.3*,11.3,162.4*,149.6*
O=C(Cc1ccc(Cl)cc1)NNC(=S)NC(=O)c1cccnc1,2.9,-2.1,35.2*,1.3,45.0*,58.2*
CCc1ccc2c(COC(=O)CNS(=O)(=O)c3ccc(NC(C)=O)cc3)cc(=O)oc2c1,3.0,1.2,0.5,3.8,.,.
O=C(O)c1ccc(-c2nc3ccccc3s2)o1,3.0,5.7,-2.1,3.7,.,.
CC(C)C[C@H](NC(=O)N1CCOCC1)C(=O)N1CCC[C@H]1C(=O)NCc1ccccc1,.,.,.,2.3,.,.
C/C(Cl)=C/CSc1nc2c(c(=O)[nH]c(=O)n2C)n1C(C)C,-0.5,0.7,24.8*,-5.5,8.8,11.2
N#Cc1ccc(C(=O)Oc2coc(CSc3ncccn3)cc2=O)cc1,.,.,.,-0.4,.,.
c1ccc(C2Oc3ccccc3C3CC(c4cccs4)=NN32)cc1 (centres undefined),20.0,14.7,49.1*,0.3,57.1*,68.5*
COc1ccc(C(=O)Nc2ccc(NC(=O)c3cccc(F)c3)cn2)cc1,2.5,4.8,-2.1,1.0,.,.
CN(Cc1ccccc1)C(=O)[C@@H]1CCCN1C(=O)OC(C)(C)C,5.7,3.5,.,-3.9,.,.
COC1=C[C@H](C(=O)NCc2ccccn2)[C@H](C)[C@@H](c2ccccc2)CC1=O,.,.,.,5.0,.,.
CCN1/C(=C/C=C/C=C/C=C/c2sc3ccccc3[n+]2CC)Sc2ccccc21,59.5*,15.8,30.1*,-8.6,19.9,28.6*
O=C(Cc1c[nH]c2ccccc12)Nc1ccc(Nc2cccnc2)cc1,.,.,.,-1.8,.,.
O=C(O)c1cccc(Cn2c(Cl)c(/C=N/Nc3ccccc3)sc2=O)c1,12.0,11.4,48.0*,.,65.2*,78.6*
CCOC(=O)c1sc2cc([N+](=O)[O-])cc(SCC(C)C)c2c1N,24.9,19.5,31.7*,1.5,35.4*,46.4*
Cc1ccccc1C(=O)N1CCN(c2ccc(NC(=O)c3cccnc3Cl)cc2)CC1,4.0,7.7,94.5*,1.9,4.9,5.4
Clc1ccc(-c2nnc3n2N=C(c2ccc(-c4ccccc4)cc2)CS3)c(Cl)c1,.,.,.,2.9,.,.
CCCCCc1ccc(OCCCC[n+]2ccccc2)c(CCCCC)c1,3.6,-7.7,-0.9,.,.,.
O=C1/C(=C/c2ccccc2)Nc2ccccc21,14.7,-4.9,62.8*,-1.1,63.6*,69.7*
Cc1ccccc1C1CCC2(CC1)CCN(CC[C@@H](O)c1ccccc1)C2=O (some centres undefined),.,.,.,-3.5,.,.
Cc1cc(C)n(CC(O)Cn2c(C)c(C)c3ccccc32)n1 (centres undefined),13.2,27.9,46.4*,-1.5,5.4,10.3
CC(=O)Oc1cccc(N2C(=O)c3cccc4c([N+](=O)[O-])ccc(c34)C2=O)c1,-17.2,-5.7,43.5*,0.5,43.1*,59.1*
CC1C/C(=C/c2cccn2C)C(=O)/C(=C/c2cccn2C)C1 (centres undefined),91.2,-66.5,190.6*,3.1,187.0*,169.6*
C=C(C)c1cccc(C(C)(C)NC(=O)N2CCC(C)CC2)c1,-1.2,-2.0,-0.8,6.2,.,.
N#C/C(C(=O)N1CCOCC1)=C1/SC(Cc2ccccc2)C(=O)N1c1ccccc1 (centres undefined),-1.0,0.0,20.8,0.4,.,.
SMILES,HNF4A DNA FP,CSN deneddyl inh,TPT1 inh,Rev-erbA mod,TPT1 inh confirm,RNase T1 counter
CCOC(=O)c1cc(C#N)c(SCC(N)=O)[nH]c1=O,-16.4,-2.8,31.9*,-5.2,39.8*,50.2*
Cc1c(C(=O)Nc2c(F)cccc2F)sc2ncn(CC(=O)N3CCCCC3)c(=O)c12,-0.1,-1.8,4.2,0.2,.,.
Cc1nc2ncc(Br)cc2[nH]1,1.4,-11.6,-0.4,-1.0,.,.
N#Cc1cnc(SCCc2ccccc2)nc1N,16.7,6.7,39.4*,-1.2,32.2*,41.6*
Cc1oc2ncnc(N)c2c1C,-0.5,0.6,-2.6,2.7,.,.
CC(CO)(CO)NC(=O)c1ccc(C#Cc2cccc(F)c2)cn1,.,.,.,-4.9,.,.
Cc1ccc(O)c(C(=O)c2cc(C#N)c(=O)n(-c3nccs3)c2)c1,35.4,-103.5,55.7*,11.1,54.0*,61.4*
NC(=O)c1nsc(C(=O)N(CC(=O)NC2CCCCC2)c2ccc(Cl)cc2)c1N,4.9,3.1,0.8,8.6,.,.
O=C(O)C1Nc2c(O)cc(Cl)c([N+](=O)[O-])c2C2C=CCC12 (centres undefined),-76.7,83.5,84.5*,-48.0,15.0,9.9
CC1=CSC2=NC(=O)/C(=C\c3cccn3-c3ccccc3)C(=N)N12,7.9,3.6,10.3,-4.3,.,.
NC1=NC(=O)/C(=C/c2cc(Br)c(O)c(Br)c2)S1,21.4,18.5,37.1*,9.1,49.4*,61.7*
COc1cc(/C=C2\CC/C(=C\c3ccc(OCCO)c(OC)c3)C2=O)ccc1OCCO,12.1,33.5,107.0*,2.5,114.1*,113.5*
O=C(Nc1ccccc1)OCCN1C(=O)CCC12CCC(c1ccc(Cl)cc1)CC2 (centres undefined),.,.,.,2.8,.,.
Oc1[nH]c2ccccc2c1N=Nc1ccccc1F,72.2,-95.6,137.8*,0.0,128.6*,130.3*
CCOc1cc(/C=C2/C(=O)ON=C2C)cc(Br)c1O,3.0,9.0,40.0*,-3.5,110.6*,121.6*
O=C1COc2ccccc2C(c2nnnn2-c2ccc3ccccc3c2)N1C1CC1 (centres undefined),.,.,.,-2.6,.,.
CN(c1ccccc1)c1ccc(/C=C/[N+](=O)[O-])cc1,1.8,6.0,41.9*,-0.8,54.7*,71.4*
Cc1cc2c(c(=O)o1)[C@@]1(C(=O)N(C)c3cccc(Br)c31)C1=C(CCCC1=O)O2,.,.,.,6.3,.,.
CCN1C(=O)[C@@H]2Cc3c([nH]c4ccccc34)C(c3ccc(OC)cc3)N2C1=S (some centres undefined),43.5*,24.3,64.8*,.,48.5*,59.7*
Nc1c(C(=O)N/N=C/c2ccc(F)cc2)oc2nc(-c3ccccc3)cc(-c3ccco3)c12,32.8,10.2,34.2*,-2.9,108.7*,111.5*
COc1ccc(/C=C2\CC/C(=C\c3ccc(OC)cc3OC)C2=O)c(OC)c1,123.6,78.9,147.6*,8.5,148.5*,137.5*
COC(CNC(=O)[C@H](Cc1ccccc1)NC1(C(=O)NC2CCCCC2)CCCC1)OC,.,.,.,7.6,.,.
